This is an account of results in publication PMC6733178 (ACS Omega, 2019).

Converted amounts (≈) assume the structure as drawn. A value given as a limit tells only on which side of the number the result lay.

The subject of assay [1] is tested Gram-positive strains (S. aureus incl. MRSA, S. epidermidis, B. subtilis). In words: MIC summarised in the text over the tested Gram-positive strains. In kind it is cell-based.
In assay [2] the test system is S. aureus ATCC 700699 (Sa99). In words: MIC, broth microdilution with resazurin. The format is cell-based, Staphylococcus aureus. The conditions noted are these: for MIC: Staphylococcus aureus, ATCC700699, read-out: MIC Values Sa99. Put shortly: (§1)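 CLSI broth microdilution. Strains were grown overnight at 35 °C on TSA or TSA with 5% sheep blood. Colonies were suspended in 0.9% saline to 0.5 McFarland, then diluted 1:100 in Mueller Hinton broth (about 1 × 10^6 CFU/mL). Test compound (2 mg/mL DMSO stock) was serially diluted 1:2 from 50 µg/mL final. Resazurin was added at 8 µg/mL final, and plates were incubated 35 °C for 20–24 h and read visually. MIC is the lowest concentration without the resazurin colour change. Each plate carried untreated, DMSO and antibiotic controls.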

Assay [3] concerns S. aureus ATCC 33591 (Sa91). Put plainly: MIC, broth microdilution with resazurin. The format is cell-based, Staphylococcus aureus. The conditions noted are these: Staphylococcus aureus, ATCC33591, read-out: MIC Values Sa91. Put shortly:
as §1

Assay [4] relates to S. aureus ATCC 33592 (Sa92). Put plainly: MIC, broth microdilution with resazurin. The conditions noted are these: Staphylococcus aureus, ATCC33592, read-out: MIC Values Sa92. The format is cell-based, Staphylococcus aureus. The gist of the method:
as §1

The subject of assay [5] is S. aureus BAA-2312 (Sa12). In words: MIC, broth microdilution with resazurin. The format is cell-based, Staphylococcus aureus. Particulars: Staphylococcus aureus, BAA2312, read-out: MIC Values Sa12. The gist of the method:
as §1

Assay [6] deals with S. aureus ATCC 25923 (Sa). In words: MIC, broth microdilution with resazurin. The conditions noted are these: Staphylococcus aureus, ATCC25923, read-out: MIC Values Sa. The format is cell-based, Staphylococcus aureus. Put shortly:
as §1

For assay [7], the system named is S. epidermidis 700296 (Se). In words: MIC, broth microdilution with resazurin. In kind it is cell-based. Particulars: Staphylococcus epidermidis, read-out: MIC Values Se.
The test system of assay [8] is A. baumannii ATCC 747 (Ab47). In words: MIC, broth microdilution with resazurin. The format is cell-based, Acinetobacter baumannii. The conditions noted are these: Acinetobacter baumannii, ATCC747, read-out: MIC Ab47. Put shortly: as §1
Assay [9] concerns A. baumannii ATCC 19606 (Type Strain, AB06). Put plainly: MIC, broth microdilution with resazurin. In kind it is cell-based, Acinetobacter baumannii. Particulars: Acinetobacter baumannii, ATCC19606, read-out: MIC Ab06. Put shortly: as §1

For the molecule “4-[4-[(2-Benzyl-2-phenyl-hydrazino)methyl]-3-(4-fluorophenyl)pyrazol-1-yl]benzoic Acid [Compound 24]”, in assay [1], the “activity against the tested strains (in words)” value (from here on “activity”) was “failed to show any significant activity”.

Turning to `O=Cc1cn(-c2ccc(C(=O)O)cc2)nc1-c1cccc(F)c1` [3a, 4-[3-(3-Fluorophenyl)-4-formyl-pyrazol-1-yl]benzoic Acid], the “MIC Values Sa99” value in [2] (antibiotic-resistant strain, NA = No Activity) is on record as “did not show any activity”.

As to `CN(/N=C/c1cn(-c2ccc(C(=O)O)cc2)nc1-c1cccc(F)c1)c1ccccc1` [Compound 4, 4-{3-(3-Fluorophenyl)-4-[(E)-(2-methyl-2-phenylhydrazinylidene)methyl]-1H-pyrazol-1-yl}benzoic Acid], the MIC turned out to be 25 µg/mL (≈ 60.3 µM) in assay [3]; 12.5 µg/mL (≈ 30.2 µM) in [4]; 25 µg/mL (≈ 60.3 µM) in assay [2]; 25 µg/mL (≈ 60.3 µM) in assay [5]; 12.5 µg/mL (≈ 30.2 µM) in assay [6]; 12.5 µg/mL (≈ 30.2 µM) in [7]. The “activity” value in assay [1] is given as “moderate growth inhibition”.

With `O=C(O)c1ccc(-n2cc(/C=N/N(Cc3ccccc3)c3ccccc3)c(-c3cccc(F)c3)n2)cc1` [Compound 6, 4-[4-[(E)-[Benzyl(phenyl)hydrazono]methyl]-3-(3-fluorophenyl)pyrazol-1-yl]benzoic Acid], the MIC in [3], in assay [4], in assay [2], in assay [5], in [6] and in assay [7] was 1.56 µg/mL (≈ 3.18 µM) each time.

For `O=C(O)c1ccc(-n2cc(/C=N/Nc3cc(F)ccc3F)c(-c3cccc(F)c3)n2)cc1` [Compound 11, 4-[4-[(E)-[(2,5-Difluorophenyl)hydrazono]methyl]-3-(3-fluorophenyl)pyrazol-1-yl]benzoic Acid], the minimum inhibitory concentration (MIC) in assay [3] turned out to be 12.5 µg/mL (≈ 28.6 µM); in assay [4] it was 3.12 µg/mL (≈ 7.16 µM); in assay [2], 6.25 µg/mL (≈ 14.3 µM); in assay [5], 12.5 µg/mL (≈ 28.6 µM); in [6], 12.5 µg/mL (≈ 28.6 µM); in [7], 12.5 µg/mL (≈ 28.6 µM).

On to `O=C(O)c1ccc(-n2cc(/C=N/Nc3cccc(Cl)c3F)c(-c3cccc(F)c3)n2)cc1` [Compound 13, 4-[4-[(E)-[(3-Chloro-2-fluorophenyl)hydrazono]methyl]-3-(3-fluorophenyl)pyrazol-1-yl]benzoic Acid], for which the minimal inhibitory concentration (MIC) in assay [3] came to 6.25 µg/mL (≈ 13.8 µM); in assay [4], 0.78 µg/mL (≈ 1.72 µM); in [2], 3.12 µg/mL (≈ 6.9 µM); in assay [5], 12.5 µg/mL (≈ 27.6 µM); in assay [6] it was 3.12 µg/mL (≈ 6.9 µM); in assay [7], 6.25 µg/mL (≈ 13.8 µM). Besides, the “MIC value as low as” value in [1] (lowest MIC over the tested Gram-positive / MRSA strains) is 0.78 µg/mL (≈ 1.72 µM).

Take `O=C(O)c1ccc(-n2cc(/C=N/Nc3c(F)c(F)cc(F)c3F)c(-c3cccc(F)c3)n2)cc1` [Compound 14, 4-[3-(3-Fluorophenyl)-4-[(E)-[(2,3,5,6-tetrafluorophenyl)hydrazono]methyl]pyrazol-1-yl]benzoic Acid]: the MIC in [3] stood at 12.5 µg/mL (≈ 26.5 µM); in assay [4] it was 6.25 µg/mL (≈ 13.2 µM); in assay [2], 6.25 µg/mL (≈ 13.2 µM); in [5], 12.5 µg/mL (≈ 26.5 µM); in [6] it was 12.5 µg/mL (≈ 26.5 µM); in assay [7] it was 25 µg/mL (≈ 52.9 µM). In [1], the “activity” value is reported as “moderate activity”.

Consider `O=C(O)c1ccc(-n2cc(/C=N/Nc3c(F)c(F)c(F)c(F)c3F)c(-c3cccc(F)c3)n2)cc1` [Compound 15, 4-[3-(3-Fluorophenyl)-4-[(E)-[(2,3,4,5,6-pentafluorophenyl)hydrazono]methyl]pyrazol-1-yl]benzoic Acid], for which the MIC in assay [3] was determined as 12.5 µg/mL (≈ 25.5 µM); in assay [4] it was 3.12 µg/mL (≈ 6.37 µM); in [2] it was 6.25 µg/mL (≈ 12.7 µM); in assay [5], 12.5 µg/mL (≈ 25.5 µM); in assay [6] it was 12.5 µg/mL (≈ 25.5 µM); in assay [7], 25 µg/mL (≈ 51 µM). In addition, the “activity” value in assay [1] is reported as “moderate activity”.

In the case of `O=C(O)c1ccc(-n2cc(/C=N/Nc3ccc(C(F)(F)F)cc3)c(-c3cccc(F)c3)n2)cc1` [Compound 16, 4-[3-(3-Fluorophenyl)-4-[(E)-[[4-(trifluoromethyl)phenyl]hydrazono]methyl]pyrazol-1-yl]benzoic Acid], the MIC in assay [3] amounted to 6.25 µg/mL (≈ 13.3 µM); in assay [4], 6.25 µg/mL (≈ 13.3 µM); in [2] it was 6.25 µg/mL (≈ 13.3 µM); in [5], 12.5 µg/mL (≈ 26.7 µM); in assay [6] it was 12.5 µg/mL (≈ 26.7 µM); in [7] it was 12.5 µg/mL (≈ 26.7 µM). In addition, the “activity” value in assay [1] is recorded as “moderate activity”.

On to `O=C(O)c1ccc(N/N=C/c2cn(-c3ccc(C(=O)O)cc3)nc2-c2cccc(F)c2)cc1` [Compound 18, 4-[(2E)-2-[[1-(4-Carboxyphenyl)-3-(3-fluorophenyl)pyrazol-4-yl]methylene]hydrazino]benzoic Acid], for which the “activity” value in assay [1] is “completely ceased the activity”.

In the case of `O=C(O)c1ccc(-n2cc(/C=N/n3cnnc3)c(-c3cccc(F)c3)n2)cc1` [Compound 19, 4-[3-(3-Fluorophenyl)-4-[(E)-1,2,4-triazol-4-yliminomethyl]pyrazol-1-yl]benzoic Acid], the “activity” value in [1] was “completely ceased the activity”.

Regarding `O=C(O)c1ccc(-n2cc(/C=N/Nc3ccccn3)c(-c3cccc(F)c3)n2)cc1` [Compound 20, 4-[3-(3-Fluorophenyl)-4-{(E)-[2-(pyridin-2-yl)hydrazinylidene]methyl}-1H-pyrazol-1-yl]benzoic Acid], the “activity” value in [1] is “completely ceased the activity”.

On to `O=C(O)c1ccc(-n2cc(/C=N/N(Cc3ccccc3)Cc3ccccc3)c(-c3ccc(F)cc3)n2)cc1` [Compound 25, 4-[4-[(E)-(Dibenzylhydrazono)methyl]-3-(4-fluorophenyl)pyrazol-1-yl]benzoic Acid], for which the values for the MIC in [4] and in assay [2] were 3.12 µg/mL (≈ 6.19 µM) and 6.25 µg/mL (≈ 12.4 µM), respectively.

For the molecule `O=C(O)c1ccc(-n2cc(/C=N/Nc3ccc(F)cc3)c(-c3ccc(F)cc3)n2)cc1` [Compound 26, 4-[3-(4-Fluorophenyl)-4-[(E)-[(4-fluorophenyl)hydrazono]methyl]pyrazol-1-yl]benzoic Acid], the minimal inhibitory concentration (MIC) in assay [3] is 25 µg/mL (≈ 59.8 µM); in assay [4] it was 12.5 µg/mL (≈ 29.9 µM); in assay [2] it was 12.5 µg/mL (≈ 29.9 µM); in assay [8] it was more than 25 µg/mL; in assay [5], 25 µg/mL (≈ 59.8 µM); in assay [9], 12.5 µg/mL (≈ 29.9 µM). Further, the MIC in assay [6] is 12.5 µg/mL (≈ 29.9 µM); in [7], 25 µg/mL (≈ 59.8 µM). The “activity” value in assay [1] is “moderate activity”.

For `O=C(O)c1ccc(-n2cc(/C=N/Nc3cccc(Br)c3)c(-c3ccc(F)cc3)n2)cc1` [Compound 27, 4-[4-[(E)-[(3-Bromophenyl)hydrazono]methyl]-3-(4-fluorophenyl)pyrazol-1-yl]benzoic Acid], the MIC in assay [3] turned out to be 12.5 µg/mL (≈ 26.1 µM); in [4], 3.12 µg/mL (≈ 6.52 µM); in assay [2], 6.25 µg/mL (≈ 13 µM); in [8] it was 25 µg/mL (≈ 52.2 µM); in assay [5], 12.5 µg/mL (≈ 26.1 µM); in assay [9], 6.25 µg/mL (≈ 13 µM). Besides, the figures for the MIC in assay [6] and in assay [7] were 12.5 µg/mL (≈ 26.1 µM) and 25 µg/mL (≈ 52.2 µM), respectively. Further, the “activity” value in assay [1] is “moderate activity”.

Consider `O=C(O)c1ccc(-n2cc(/C=N/Nc3cc(F)ccc3F)c(-c3ccc(F)cc3)n2)cc1` [Compound 28, 4-[4-[(E)-[(2,5-Difluorophenyl)hydrazono]methyl]-3-(4-fluorophenyl)pyrazol-1-yl]benzoic Acid], for which the MIC in assay [3] came out at 25 µg/mL (≈ 57.3 µM); in [4], 6.25 µg/mL (≈ 14.3 µM); in assay [2] it was 6.25 µg/mL (≈ 14.3 µM); in assay [5], 12.5 µg/mL (≈ 28.6 µM); in [6] it was 12.5 µg/mL (≈ 28.6 µM); in assay [7] it was 12.5 µg/mL (≈ 28.6 µM). The “activity” value in assay [1] was “moderate activity”.

On to `O=C(O)c1ccc(-n2cc(/C=N/Nc3cccc(Cl)c3F)c(-c3ccc(F)cc3)n2)cc1` [Compound 29, 4-[4-[(E)-[(3-Chloro-2-fluorophenyl)hydrazono]methyl]-3-(4-fluorophenyl)pyrazol-1-yl]benzoic Acid], for which the minimum inhibitory concentration (MIC) in [3] was determined as 12.5 µg/mL (≈ 27.6 µM); in assay [4], 1.56 µg/mL (≈ 3.44 µM); in assay [2], 1.56 µg/mL (≈ 3.44 µM); in [5], 3.12 µg/mL (≈ 6.9 µM); in assay [6], 6.25 µg/mL (≈ 13.8 µM); in assay [7] it was 12.5 µg/mL (≈ 27.6 µM).

Consider `N#Cc1ccc(N/N=C/c2cn(-c3ccc(C(=O)O)cc3)nc2-c2ccc(F)cc2)cc1` [Compound 30, 4-[4-[(E)-[(4-Cyanophenyl)hydrazono]methyl]-3-(4-fluorophenyl)pyrazol-1-yl]benzoic Acid], for which the MIC came out at 12.5 µg/mL (≈ 29.4 µM) in [4]; 6.25 µg/mL (≈ 14.7 µM) in assay [2]; 12.5 µg/mL (≈ 29.4 µM) in assay [8]; 12.5 µg/mL (≈ 29.4 µM) in assay [9]; 12.5 µg/mL (≈ 29.4 µM) in [6]. Moreover, the “activity” value in [1] is “moderate activity”.

As for `O=C(O)c1ccc(-n2cc(/C=N/Nc3ccc([N+](=O)[O-])cc3)c(-c3ccc(F)cc3)n2)cc1` [Compound 31, 4-[3-(4-Fluorophenyl)-4-{(E)-[2-(4-nitrophenyl)hydrazinylidene]methyl}-1H-pyrazol-1-yl]benzoic Acid], the “activity” value in assay [1] is reported as “no activity”.
